Test results as given in ChEMBL document CHEMBL1139970, “3,4-Dihydro-2H-benzo[1,4]oxazine derivatives as 5-HT6 receptor antagonists” (Bioorg Med Chem Lett, 2007).

Experiments:
[1] = target: 5-hydroxytryptamine receptor 6 (Homo sapiens, UniProt P50406); experiment: Displacement of [3H]LSD from human recombinant 5HT6 receptor expressed in HEK293 cells; type: cell-based
Method in brief: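 Competition binding against [3H]LSD, run at 37 °C on HEK293 cells expressing recombinant human 5-HT6 receptor. Affinity is expressed as pKi, with standard deviation of the pKi estimates 0.05–0.3.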

[2] = target: T1, hERG (KCNH2) (Homo sapiens, UniProt Q12809); experiment: Inhibition of hERG current at 1 uM by patch clamp electrophysiology assay; type: toxicity
T1 sequence (Q12809 whole entry): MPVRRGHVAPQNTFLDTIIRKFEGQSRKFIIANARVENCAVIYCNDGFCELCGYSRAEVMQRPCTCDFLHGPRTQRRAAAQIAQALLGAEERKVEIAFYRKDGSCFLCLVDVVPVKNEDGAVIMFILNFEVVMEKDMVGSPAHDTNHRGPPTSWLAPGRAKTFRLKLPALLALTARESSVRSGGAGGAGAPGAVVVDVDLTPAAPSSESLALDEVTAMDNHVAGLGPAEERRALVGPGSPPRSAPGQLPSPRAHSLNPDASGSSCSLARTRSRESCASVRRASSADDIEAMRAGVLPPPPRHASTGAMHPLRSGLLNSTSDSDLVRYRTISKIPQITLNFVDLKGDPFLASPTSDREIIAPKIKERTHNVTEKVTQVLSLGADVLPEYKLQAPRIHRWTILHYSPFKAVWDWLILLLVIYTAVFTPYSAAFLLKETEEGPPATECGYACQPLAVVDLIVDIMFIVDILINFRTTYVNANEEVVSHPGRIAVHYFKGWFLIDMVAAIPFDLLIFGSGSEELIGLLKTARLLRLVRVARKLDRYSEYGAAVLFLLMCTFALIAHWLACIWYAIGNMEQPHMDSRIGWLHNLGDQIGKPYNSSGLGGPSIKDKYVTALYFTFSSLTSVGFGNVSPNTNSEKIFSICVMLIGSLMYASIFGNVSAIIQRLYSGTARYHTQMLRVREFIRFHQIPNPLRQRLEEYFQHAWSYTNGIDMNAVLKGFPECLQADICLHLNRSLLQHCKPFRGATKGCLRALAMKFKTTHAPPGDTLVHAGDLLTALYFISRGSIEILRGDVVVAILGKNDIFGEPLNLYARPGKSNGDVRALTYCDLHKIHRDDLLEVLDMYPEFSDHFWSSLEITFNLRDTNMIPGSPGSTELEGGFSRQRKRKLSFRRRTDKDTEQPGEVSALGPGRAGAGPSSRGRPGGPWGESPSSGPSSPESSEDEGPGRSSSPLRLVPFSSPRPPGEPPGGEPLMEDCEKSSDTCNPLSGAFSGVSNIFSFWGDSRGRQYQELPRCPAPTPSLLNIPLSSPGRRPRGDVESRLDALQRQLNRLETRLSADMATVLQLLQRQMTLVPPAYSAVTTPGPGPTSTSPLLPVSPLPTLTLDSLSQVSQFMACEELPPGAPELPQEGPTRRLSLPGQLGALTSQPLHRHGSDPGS
Method in brief: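 Conventional patch-clamp electrophysiology measuring inhibition of hERG outward current at a single test concentration. Baseline set to 0%; mean with SEM from n = 2 cells.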

[3] = Ratio of drug level in brain to plasma in rat at 2 mg/kg, iv after 1 hr; type: ADME, organism-based; set-up: dose 2 mg/kg, route intravenous
Method in brief: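 Rats received a single intravenous 2 mg/kg dose. At 1 h post-dose, drug levels in whole brain homogenate and plasma were quantified by HPLC–MS/MS, and the brain-to-plasma ratio was calculated.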

[4] = target: T1, hERG (KCNH2); experiment: Inhibition of hERG current by patch clamp electrophysiology assay; type: toxicity

Chain of 5-hydroxytryptamine receptor 6 (P50406 whole entry): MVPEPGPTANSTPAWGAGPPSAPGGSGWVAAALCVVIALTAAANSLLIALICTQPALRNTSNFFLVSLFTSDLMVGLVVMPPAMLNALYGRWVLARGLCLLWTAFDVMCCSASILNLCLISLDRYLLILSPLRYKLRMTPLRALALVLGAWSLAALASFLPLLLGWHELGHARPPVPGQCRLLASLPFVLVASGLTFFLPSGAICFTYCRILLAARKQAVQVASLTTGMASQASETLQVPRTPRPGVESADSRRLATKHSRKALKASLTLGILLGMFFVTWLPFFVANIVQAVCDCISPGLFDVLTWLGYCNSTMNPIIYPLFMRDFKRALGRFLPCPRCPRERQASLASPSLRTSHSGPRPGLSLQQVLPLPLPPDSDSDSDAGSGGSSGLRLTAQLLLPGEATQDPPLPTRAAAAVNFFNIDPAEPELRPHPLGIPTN

Row | Ki [1] | Compound | inhibition at 1 µM [2] | Kp at 1 h [3] | IC20 [4]
1 |  | O=S(=O)(c1ccccc1F)N1CCOc2c(N3CCNCC3)cccc21 | 9.9% | 1.8 | 2200 nM
2 | 200 nM | CS(=O)(=O)Nc1cccc(S(=O)(=O)N2CCOc3c(N4CCNCC4)cccc32)c1 |  |  | 
3 | 316 nM | CS(=O)(=O)c1ccccc1S(=O)(=O)N1CCOc2c(N3CCNCC3)cccc21 |  |  | 
4 | 0.631 nM | O=S(=O)(c1cccc2cccnc12)N1CCOc2c(N3CCNCC3)cc(Cl)cc21 |  |  | 
5 | 2 nM | Cc1cc(N2CCNCC2)c2c(c1)N(S(=O)(=O)c1ccccc1C#N)CCO2 | 14.2% |  | 
6 | 7.94 nM | CC(C)(C)c1cc(N2CCNCC2)c2c(c1)N(S(=O)(=O)c1ccccc1F)CCO2 |  |  | 
7 | 0.316 nM | CC1(C)CN(S(=O)(=O)c2ccccc2F)c2cccc(N3CCNCC3)c2O1 |  |  | 
8 | 631 nM | Nc1cccc2c1OCCN2S(=O)(=O)c1ccccc1F |  |  | 
9 | 39.8 nM | Cc1cc(N2CC(C)NC(C)C2)c2c(c1)N(S(=O)(=O)c1ccc(Cl)cc1)CCO2 (stereo not given) |  |  | 
10 | 3.98 nM | CC1(C)CN(S(=O)(=O)c2ccccc2)c2cc(F)cc(C3CCNCC3)c2O1 |  |  | 
11 | 126 nM | CN(C)CCNc1cccc2c1OC(C)(C)CN2S(=O)(=O)c1cccc(F)c1 |  |  | 
12 | 0.158 nM | COc1cc(N2CCNCC2)c2c(c1)N(S(=O)(=O)c1ccccc1F)CCO2 |  |  | 
13 | 0.631 nM | O=S(=O)(c1ccccc1F)N1CC2(CCC2)Oc2c(N3CCNCC3)cccc21 |  |  | 
14 | 3.98 nM | O=S(=O)(c1ccccc1)N1CCOc2c(N3CCCNCC3)cc(Cl)cc21 |  |  | 
15 | 0.794 nM | O=S(=O)(c1cccc2ccccc12)N1CCOc2c(N3CCNCC3)cc(Cl)cc21 |  |  | 
16 | 5.01 nM | CC1(C)CN(S(=O)(=O)c2cccc(F)c2)c2cc(F)cc(C3CCNCC3)c2O1 |  |  | 

Row | Compound | Ki [1] | inhibition at 1 µM [2] | Kp at 1 h [3] | IC20 [4]
17 | O=S(=O)(c1ccccc1)N1CCOc2c(N3CCNCC3)cccc21 | 12.6 nM |  |  | 
18 | O=S(=O)(c1cccc(Cl)c1)N1CCOc2c(N3CCNCC3)cccc21 | 2 nM |  | 1.4 | 
19 | O=S(=O)(c1cccc(F)c1)N1CCOc2c(N3CCNCC3)cccc21 | 10 nM |  |  | 
20 | Cc1cc(N2CCNCC2)c2c(c1)N(S(=O)(=O)c1ccccc1F)CCO2 | 0.398 nM | 26.5% |  | 
21 | O=S(=O)(c1ccccc1F)N1CCOc2c(N3CCNCC3)cc(F)cc21 | 0.631 nM | 26% |  | 
22 | O=S(=O)(c1ccccc1F)N1CCOc2c(N3CCNCC3)cc(Cl)cc21 | 0.398 nM | 45.2% | 2.7 | 
23 | COc1cc(N2CCNCC2)c2c(c1)N(S(=O)(=O)c1ccccc1)CCO2 | 0.398 nM | 34% | 0.8 | 
24 | Nc1ccc(S(=O)(=O)N2CCOc3c(N4CCNCC4)cc(F)cc32)cc1 | 1.26 nM |  |  | 
25 | Cc1cc(N2CCNCC2)c2c(c1)N(S(=O)(=O)c1ccccc1)CCO2 | 2.51 nM | 23.2% | 1 | 
26 | O=S(=O)(c1ccccc1Cl)N1CCOc2c(N3CCNCC3)cccc21 | 3.16 nM | 28.2% | 1.6 | 
